# Measured values collected from several papers.
# Compare with care: the assays were run in different laboratories.
# Target: cGMP-dependent protein kinase 2 (PRKG2, Homo sapiens, UniProt Q13237)
# Sequence (Q13237 1-762, as in one of the studies): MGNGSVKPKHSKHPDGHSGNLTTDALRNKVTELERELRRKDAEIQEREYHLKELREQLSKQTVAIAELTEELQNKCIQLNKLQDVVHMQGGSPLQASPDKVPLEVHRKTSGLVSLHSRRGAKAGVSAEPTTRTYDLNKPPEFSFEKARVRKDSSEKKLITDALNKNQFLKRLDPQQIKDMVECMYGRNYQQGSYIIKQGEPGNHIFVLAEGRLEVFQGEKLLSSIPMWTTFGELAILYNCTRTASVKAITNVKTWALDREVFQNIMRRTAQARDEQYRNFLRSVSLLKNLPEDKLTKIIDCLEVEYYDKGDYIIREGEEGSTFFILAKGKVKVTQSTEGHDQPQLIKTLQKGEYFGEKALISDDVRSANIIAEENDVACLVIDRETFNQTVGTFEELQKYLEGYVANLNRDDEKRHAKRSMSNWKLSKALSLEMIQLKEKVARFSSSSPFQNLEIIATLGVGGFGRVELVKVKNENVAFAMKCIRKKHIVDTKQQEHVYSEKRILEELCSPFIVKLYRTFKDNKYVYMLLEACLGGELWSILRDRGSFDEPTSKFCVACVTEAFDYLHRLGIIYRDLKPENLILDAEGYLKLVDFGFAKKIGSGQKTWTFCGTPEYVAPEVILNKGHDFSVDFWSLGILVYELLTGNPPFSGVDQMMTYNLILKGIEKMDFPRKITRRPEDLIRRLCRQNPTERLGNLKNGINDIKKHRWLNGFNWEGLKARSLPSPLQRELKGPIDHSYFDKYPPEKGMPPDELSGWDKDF
test,conditions,remaining binding,Compound
"cell-free assay, competition with immobilised ligand",1 µM,100%,C[C@H](c1ccc(F)cc1)N(Cc1cccc(C(=O)O)c1)C(=O)c1cnc2ccccc2c1
binding,1 µM,91%,N[C@H]1CCN(c2nccc(-c3cnn4ncccc34)n2)C1
"cell-free assay, competition with immobilised ligand",1 µM,86%,CCS(=O)(=O)c1cc2cc(C[C@@](O)(CC(C)(C)c3ccc(F)cc3C(N)=O)C(F)(F)F)[nH]c2cn1
binding,1 µM,82%,c1cnn2ncc(-c3ccnc(N4CCC45COC5)n3)c2c1
"binding, competition with immobilised ligand",1 µM,2.8%,Cc1cnc(Nc2ccc(C(=O)N3CCC(N4CCCC4)CC3)cc2)nc1-c1cc2ccccc2s1
binding,1 µM,96%,CN(CCCC(F)(F)F)c1nccc(-c2cnn3ncccc23)n1
"binding, competition with immobilised ligand",1 µM,13%,O=C(c1ccc(Nc2ncc(Cl)c(-c3cc4ccccc4s3)n2)cc1)N1CCC(N2CCCC2)CC1
"binding, competition with immobilised ligand",1 µM,69%,C=CC(=O)N1CCC(C(=O)NCC(=O)N2CCN(c3nc(-c4cnc(N)nc4C(F)F)nc(N4CCOCC4)n3)CC2)CC1
"cell-free assay, competition with immobilised ligand",5 µM,100%,COc1ncc2cc3ccccc3nc2c1C#N
"binding, competition with immobilised ligand",1 µM,100%,COc1cnc(Nc2cccc(S(N)(=O)=O)c2)nc1N1CCN(c2ccccc2)C(=O)C1
"binding, competition with immobilised ligand",0.1 µM,73%,C[C@@H](c1ccc(-n2cnc3c(N)ncnc32)cc1)N1CCc2nn(C)c(Cc3ccccc3)c2C1=O
"cell-free assay, competition with immobilised ligand",1 µM,100%,CCC(=O)N[C@H]1CC[C@@H](C(=O)N(C)c2ccc(-c3nc4ccccc4o3)cc2)C1
"binding, competition with immobilised ligand",1 µM,43%,O=C(NCCCN1CCOCC1)c1ccc(Nc2nccc(-c3cc4ccccc4s3)n2)cc1
"binding, competition with immobilised ligand",1 µM,100%,CCN1CCN(Cc2ccc(C(=O)Nc3ccc(C)c(Oc4ccc5c(c4)CC(=O)N5)c3)cc2C(F)(F)F)CC1
"cell-free assay, competition with immobilised ligand",1 µM,100%,NS(=O)(=O)c1cc(NC(=O)C2(c3ccccc3Cl)CC2)ccc1Oc1cccc(Cl)c1
"binding, competition with immobilised ligand",1 µM,91%,O=C(Nc1c[nH]nc1C(=O)NC1CCNCC1)c1cc(F)cc(F)c1
binding,1 µM,98%,Cc1cnn2ncc(-c3ccnc(N(C)C)n3)c2c1
"cell-free assay, competition with immobilised ligand",1 µM,93%,CNCc1ccccc1-c1csc([C@H](C)Nc2nc(C)nc3cc(OC)c(OC)cc23)c1
binding,1 µM,100%,COc1ccnn2ncc(-c3ccnc(N(C)C)n3)c12
"cell-free assay, competition with immobilised ligand",1 µM,100%,CO[C@@H](C)c1c(Nc2ccc([C@H](N(C)C(=O)C3CCS(=O)(=O)CC3)C(F)(F)F)cc2)cnc2cc(Cl)nn12
binding,1 µM,100%,CN(C)c1ncc(F)c(-c2cnn3ncccc23)n1
"cell-free assay, competition with immobilised ligand",1 µM,84%,Nc1cnc(N2CCc3cc(S(=O)(=O)Nc4c(F)cc(Cl)cc4F)cc(N4CCCC4=O)c32)nc1
